In ChEMBL document CHEMBL4513216, “Probing the Open Global Health Chemical Diversity Library for Multistage-Active Starting Points for Next-Generation Antimalarials” (ACS Infect Dis, 2020):

Assay: Toxicity liver stage against HepG2, at 10uM
Format: cell-based
Design: test concentration 10 uM, cell line HepG2-A16-CD81EGFP
Conditions: human, HepG2-A16-CD81EGFP cells; read-out: INHIBITION
Outline: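 Uninfected HepG2-A16-CD81EGFP cells, 3 × 10^3 per well, 1536-well, plated on prespotted compound at 10 μM final, parasite-free screening media added to match infected plates; puromycin 10 μM positive, DMSO 0.5% negative; run in parallel with 48 h PbLuc assay at 37 °C, 5% CO2; viability by CellTiter-Glo luminescence, normalized to controls.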

SMILES: CCCS(=O)(=O)NCCn1ccc(-c2cccs2)n1
- cytotoxicity at 10 µM: 5.55%

SMILES: CC(=O)NCC(=O)N1CCc2c(CN(C)C)nn(C(C)C)c2C1
- cytotoxicity at 10 µM: -4.94%

SMILES: O=C(c1ccc[nH]1)N1CC2(CCN(c3nccs3)C2)C1
- cytotoxicity at 10 µM: 5.68%

SMILES: Cc1cc(C(=O)N2C[C@@H]3CN(S(C)(=O)=O)CCO[C@@H]3C2)c(C)o1
- cytotoxicity at 10 µM: -3.49%

SMILES: CC1c2ncc(Cn3cncn3)n2CCN1C(=O)Cc1cccs1 (stereo not given)
- cytotoxicity at 10 µM: 7.89%

SMILES: CCC(C)[C@H](NC(=O)c1cc(Br)ccc1-n1cnnn1)C(=O)OC (stereo not given in full)
- cytotoxicity at 10 µM: 2.58%

SMILES: Cn1cccc1C(CNC(=O)c1ccc(F)cc1F)N1CCCCCC1 (stereo not given)
- cytotoxicity at 10 µM: 2.19%

SMILES: Cc1cc(Nc2ccc(F)cn2)cc(C2CCCN2)n1 (stereo not given)
- cytotoxicity at 10 µM: 0.0453%

SMILES: Cc1cc2ccccc2n1CCC(=O)N1CCN(C)CC1C(N)=O (stereo not given)
- cytotoxicity at 10 µM: -1.04%

SMILES: Cc1ccc(CN2CCCC(c3cnccn3)C2)s1 (stereo not given)
- cytotoxicity at 10 µM: 2.46%

SMILES: Nc1nc(C2CCN(C(=O)c3cscn3)CC2)cs1
- cytotoxicity at 10 µM: 3.32%

SMILES: CCC1COCCN1C(=O)CNC(=O)c1ccsc1 (stereo not given)
- cytotoxicity at 10 µM: 4.53%

SMILES: Cc1n[nH]cc1CNCC1(c2ccccc2Cl)CCOCC1
- cytotoxicity at 10 µM: 8.16%

SMILES: CCN1CCN(C2CCN(Cc3ccc(Cl)s3)CC2)C1=O
- cytotoxicity at 10 µM: 13.1%

SMILES: CCCN(C(=O)c1ccc(-n2ccnn2)cc1)c1cccnc1
- cytotoxicity at 10 µM: 13.8%

SMILES: Cc1cc(C)n(-c2cncc(NCCNC(=O)C(C)(C)C)n2)n1
- cytotoxicity at 10 µM: 1.36%

SMILES: Cc1ncsc1CN(C)Cc1cc2c(cc1OC(F)F)OCO2
- cytotoxicity at 10 µM: 6.22%

SMILES: c1csc(-c2noc(CN3CCc4c(ncn4C4CC4)C3)n2)c1
- cytotoxicity at 10 µM: 5.93%

SMILES: CC(=O)NS(=O)(=O)c1ccc(F)cc1C(F)(F)F
- cytotoxicity at 10 µM: 1.25%

SMILES: CC(C)N(CCS(C)(=O)=O)Cc1csc(Cc2ccc(Cl)cc2)n1
- cytotoxicity at 10 µM: -40.6%

SMILES: Cn1nc(Br)c2c(NCCNc3ncccn3)ncnc21
- cytotoxicity at 10 µM: 11.3%

SMILES: CCC(C)n1cnc(S(=O)(=O)N(C)c2cccnc2N(C)C)c1 (stereo not given)
- cytotoxicity at 10 µM: -3.08%

SMILES: CCc1nsc(N2CCCN(C(=O)c3ccc(CC)o3)CC2)n1
- cytotoxicity at 10 µM: 7.76%

SMILES: Cc1cnn(C2CN(Cc3nnc(Cc4ccccc4)o3)C2)c1
- cytotoxicity at 10 µM: 4.4%

SMILES: Cc1nc(NC(=O)C(C)S(C)(=O)=O)sc1Cc1ccc(F)cc1 (stereo not given)
- cytotoxicity at 10 µM: 4.52%

SMILES: CC(NCC(=O)N(C)C1CC1)c1ccc(S(C)(=O)=O)c(F)c1 (stereo not given)
- cytotoxicity at 10 µM: 6.27%

SMILES: CCN(CC)C(=O)CCc1c(C)nc2cc(O)nn2c1C
- cytotoxicity at 10 µM: 0.33%

SMILES: Cc1ccc(N2CCCC3(CCN(C(=O)NC4CCCC4)C3)C2)nn1 (stereo not given)
- cytotoxicity at 10 µM: -114%

SMILES: CCO[C@H]1CC[C@H]2[C@H]1OCCN2C(=O)COc1ccccc1
- cytotoxicity at 10 µM: -94%

SMILES: COCCC(=O)N1CCC2(COCc3cnc(N4CCOCC4)nc32)C1 (stereo not given)
- cytotoxicity at 10 µM: 2.21%

SMILES: O=C(NCC1CC1)[C@H]1C[C@H]2OCC[C@H]2N(Cc2ccsc2)C1
- cytotoxicity at 10 µM: 2.47%

SMILES: CN1CCC(n2nc(CC3CC3)nc2-c2ccc(F)cc2Cl)CC1
- cytotoxicity at 10 µM: -1.84%

SMILES: CCNc1ncc(CN(CCN(C)C)Cc2ccc(C)s2)cn1
- cytotoxicity at 10 µM: -46.1%

SMILES: Cc1noc(-c2ccc(Oc3cccc(CN4CCCC4)c3F)nc2)n1
- cytotoxicity at 10 µM: -6.03%

SMILES: CC(C)CN(Cc1ccc(-n2cncn2)cc1)Cc1ccccn1
- cytotoxicity at 10 µM: 8.57%

SMILES: Cc1cc(C)c(C(=O)N2CCCC(O)(CN3CCCC3)C2)cc1C (stereo not given)
- cytotoxicity at 10 µM: 8.4%

SMILES: CC(C)(C)c1ccn(C2(C(=O)O)CCN(c3ccncc3F)CC2)n1
- cytotoxicity at 10 µM: -0.423%

SMILES: COc1ccc(C(=O)N2C[C@@H](CN3CCCC3)[C@@H](CO)C2)c(C)c1
- cytotoxicity at 10 µM: -7.21%

SMILES: Cc1ccc(NC2CCCN(C3Cc4ccccc4C3)C2)nn1 (stereo not given)
- cytotoxicity at 10 µM: -2.38%

SMILES: Cn1cccc1C(=O)N1CCC2(CC1)c1nc[nH]c1CCN2S(C)(=O)=O
- cytotoxicity at 10 µM: -0.359%

SMILES: COCCC1(CO)CCCN(CCCc2ccccc2)C1 (stereo not given)
- cytotoxicity at 10 µM: -1.4%

SMILES: COc1ccc(CCC2CCCN(C(=O)c3cnc(N)nc3C)C2)cc1 (stereo not given)
- cytotoxicity at 10 µM: 1.14%

SMILES: Cc1nc(N2CCN(C)CC2)ncc1C(=O)N1C[C@@H](C)[C@@](C)(O)C1
- cytotoxicity at 10 µM: 2.32%

SMILES: CCO[C@H]1CN(C)C[C@@H]1NC(=O)c1cc(C)nc2c(C)c(C)ccc12
- cytotoxicity at 10 µM: 1.64%

SMILES: CN(Cc1cc[nH]n1)C(C(=O)O)c1ccc(Cl)cc1 (stereo not given)
- cytotoxicity at 10 µM: 0.595%

SMILES: CCCNC(=O)C(C)Oc1ccccc1 (stereo not given)
- cytotoxicity at 10 µM: -6.68%

SMILES: COc1ccc2c(c1)OCC(CNC(=O)CCc1c(C)n[nH]c1C)C2 (stereo not given)
- cytotoxicity at 10 µM: -48.5%

SMILES: Nc1cc(C(=O)N2CCCC3(C=Cc4ccccc4O3)CC2)ccn1 (stereo not given)
- cytotoxicity at 10 µM: 13.7%

SMILES: Cc1cccc2cc(CN3CCCN4CCC[C@H]4C3)c(=O)[nH]c12
- cytotoxicity at 10 µM: 2.67%

SMILES: CCC(Nc1nc(C)nc2c1cnn2C)c1ncnn1CC (stereo not given)
- cytotoxicity at 10 µM: -7.17%

SMILES: CC(C)OC(=O)c1ccc(Cl)c(NC(=O)NCCN2CCOCC2)c1
- cytotoxicity at 10 µM: -54.4%

SMILES: Cc1ncc(C(=O)N2CCCN(Cc3ccccc3F)CC2)c(O)n1
- cytotoxicity at 10 µM: 0.903%

SMILES: Cc1cc(C)c2nc(CN3CCC(N4CCOCC4)CC3)cc(O)c2c1
- cytotoxicity at 10 µM: -0.173%

SMILES: CN(Cc1cccc2cnccc12)C(=O)CCc1n[nH]c2c1CCCC2
- cytotoxicity at 10 µM: -7.27%

SMILES: COCc1cn(C2CCN(C(=O)Cc3ccsc3)CC2)nn1
- cytotoxicity at 10 µM: -4.2%

SMILES: c1ccc(CCn2cc(-c3nc(CN4CCOCC4)no3)nn2)cc1
- cytotoxicity at 10 µM: 1.85%

SMILES: Cc1cc(C(=O)N2CCCC(C)C2)ccc1NCc1nc(C2CC2)no1 (stereo not given)
- cytotoxicity at 10 µM: -8.38%

SMILES: Cc1ncsc1C(=O)NCCNc1ncccn1
- cytotoxicity at 10 µM: 1.76%

SMILES: Cc1noc(C)c1CN(C)C(=O)c1ccc(C(N)=O)nc1
- cytotoxicity at 10 µM: -4.24%

SMILES: CCc1nc(C(=O)N2CCN(C)CC2)nn1-c1ccccc1Cl
- cytotoxicity at 10 µM: 2.1%

SMILES: Cc1nc(CN2CCCC(Cn3cncn3)C2)no1 (stereo not given)
- cytotoxicity at 10 µM: 4.34%

SMILES: O=C(Cn1cc(-c2ccccc2)cn1)NC(C1CC1)C1CC1
- cytotoxicity at 10 µM: -5%

SMILES: CCN(CCNC(=O)c1cccnc1OCCOC)C1CC1
- cytotoxicity at 10 µM: -0.966%

SMILES: c1cc2n(n1)CC(CNCc1ccc(OCC3CC3)nc1)CN2 (stereo not given)
- cytotoxicity at 10 µM: -3.97%

SMILES: Cc1nc(C)c(C(=O)NCCNC(=O)c2ccc(F)cc2F)s1
- cytotoxicity at 10 µM: -5.55%

SMILES: COc1ccccc1CCNC(=O)CN1CCCC1c1noc(C)n1 (stereo not given)
- cytotoxicity at 10 µM: -3.81%

SMILES: CN(C)c1cc2c(nn1)CCN(C(=O)C1CCc3ccccc31)C2 (stereo not given)
- cytotoxicity at 10 µM: -12.2%

SMILES: CC(=O)Nc1nc(CN2CCCC2c2cnn(C)c2)cs1 (stereo not given)
- cytotoxicity at 10 µM: -11.8%

SMILES: FC(F)(F)c1ccc(-c2cnc(C3CCCN3)cn2)cc1 (stereo not given)
- cytotoxicity at 10 µM: -1.12%

SMILES: Cc1occc1C(=O)N1C[C@H](Oc2ccccn2)[C@H]2OCCC[C@H]21
- cytotoxicity at 10 µM: -110%

SMILES: CC(C)CC(=O)NC1CC2(CCN(CCF)CC2)Oc2ccccc21 (stereo not given)
- cytotoxicity at 10 µM: 1.08%

SMILES: CN1C[C@@H]2COC[C@]2(C(=O)NCCc2cccs2)C1
- cytotoxicity at 10 µM: 8.1%

SMILES: c1cnc(N2CC[C@@H]3O[C@@H](COCc4cccnc4)CC[C@@H]32)nc1
- cytotoxicity at 10 µM: 11.2%

SMILES: COc1ccc(CN2C[C@H]3CCC[C@@H](CN(C)C)[C@H]3C2)cn1
- cytotoxicity at 10 µM: 4.65%

SMILES: CC(C)COCC1CN(C(=O)c2cscn2)Cc2ncn(C)c21 (stereo not given)
- cytotoxicity at 10 µM: -109%

SMILES: Cc1cccc(CN2CCS(=O)(=O)[C@@H]3CCN(C(=O)C4CC4)CC[C@@H]32)n1
- cytotoxicity at 10 µM: -3.64%

SMILES: O=C(O)c1c(-c2ccncc2)ncc2c1CCN(CC1CCOC1)C2 (stereo not given)
- cytotoxicity at 10 µM: -100%

SMILES: COCC1CN(S(=O)(=O)c2ccc(C)cc2)Cc2c1cnn2C (stereo not given)
- cytotoxicity at 10 µM: -5.37%

SMILES: CN(C)C(=O)CN1CCOCC2(CCN(CC3CCOCC3)CC2)C1
- cytotoxicity at 10 µM: 8.55%

SMILES: Cc1nc2c(c(NC(C)C)n1)CCN(C(=O)c1cc[nH]n1)CC2
- cytotoxicity at 10 µM: 6.71%
